Source: ChEMBL document CHEMBL1134317, “Synthesis, biological evaluation, and pharmacophore generation of uracil, 4(3H)-pyrimidinone, and uridine derivatives as potent and selective inhibitors of parainfluenza 1 (Sendai) virus” (J Med Chem, 2001)

Experiments:
MDCK = assay: Inhibitory activity against Parainfluenza 1 (Sendai) virus (PIV) in MDCK cells; format: functional; conditions: Canis lupus familiaris, read-out: ED50 (the source's name)
Summary of the method: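 Confluent MDCK monolayers infected with Sendai virus (10 HAU/10⁵ cells) and allowed to adsorb for 1 h at 37 °C. Inoculum removed, cells washed three times with PBS, then given fresh medium with 2% FCS. Compounds added after adsorption at several dilutions and kept until the end. Supernatants harvested at different times after challenge and titrated as hemagglutinin units. ED₅₀ derived from these titres.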

[1] = Minimum toxic concentration required to cause a microscopically detectable alteration of normal cell morphology of MDCK cells; conditions: Sendai virus, read-out: MTC
[2] = tested on: NSO mouse myeloma cells (Mus musculus); assay: Cytotoxicity required to inhibit cell proliferation by 50% (tritiated thymidine incorporation in proliferating NSO mouse myeloma cells)

| Structure (SMILES) | EC50 (MDCK) | MCC [1] | CC50 [2] |
| --- | --- | --- | --- |
| CCCOc1nc(CC2(c3ccccc3)CCCO2)cc(=O)n1C (stereo unspecified) | 152 µM | 305 µM | 170 µM |
| CCCCOc1nc(CC2CCCO2)cc(=O)n1C (stereo unspecified) | 195 µM | 376 µM | 579 µM |
| Cn1c(CC23CCC[C@H]2O3)cc(=O)n(C)c1=O (stereo partly specified) | – | > 0.84 µM | 8.4 µM |
| CCCCOc1nc(CC2(C)CCCO2)cc(=O)n1C (stereo unspecified) | 186 µM | 373 µM | 1080 µM |
| CCCOc1nc(CC2(C)CCCO2)cc(=O)n1C (stereo unspecified) | 187 µM | > 376 µM | 860 µM |
| COc1nc(CC2CCCO2)cc(=O)n1C (stereo unspecified) | > 446 µM | 446 µM | 1220 µM |
| C[C@H]1O[C@@]1(C)Cc1cc(=O)n(C)c(=O)n1C | – | > 2 µM | 89 µM |
| C[C@@H]1O[C@@]1(C)Cc1cc(=O)n(C)c(=O)n1C | – | > 2 µM | 89 µM |
| Cn1c(CC2(C)CO2)cc(=O)n(C)c1=O (stereo unspecified) | – | 0.48 µM | 4 µM |
| Cn1c(CC2(C(C)(C)C)CO2)cc(=O)n(C)c1=O (stereo unspecified) | – | > 0.79 µM | 7.9 µM |
| Cn1c(CC2(c3ccccc3)CO2)cc(=O)n(C)c1=O (stereo unspecified) | – | 0.37 µM | 3.7 µM |
| Cn1c(C[C@]2(C)CCCO2)cc(=O)n(C)c1=O | 1.11 µM | > 223 µM | 1380 µM |
| Cn1c(C[C@]2(c3ccccc3)CCCO2)cc(=O)n(C)c1=O | 116 µM | > 333 µM | 547 µM |
| Cn1c(C[C@@H]2CCCO2)cc(=O)n(C)c1=O | 338 µM | 446 µM | 1220 µM |
| CCCOc1nc(CC23CCCC[C@H]2O3)cc(=O)n1C (stereo partly specified) | – | > 352 µM | > 352 µM |
| Cn1c([C@H]2O[C@@H]2c2ccccc2)cc(=O)n(C)c1=O | 193 µM | 380 µM | > 380 µM |
| Cn1c(OC2CCCCC2)nc(CC2(C)CCCO2)cc1=O (stereo unspecified) | 164 µM | 326 µM | 816 µM |
| Cn1c(CC23CCCC[C@@H]2O3)cc(=O)n(C)c1=O (stereo partly specified) | > 2 µM | > 2 µM | 40 µM |
| CCCCOc1nc(CC2(c3ccccc3)CCCO2)cc(=O)n1C (stereo unspecified) | 146 µM | 292 µM | 90 µM |
| CCCOc1nc(CC2CCCO2)cc(=O)n1C (stereo unspecified) | 300 µM | 397 µM | 1020 µM |
| COc1nc(CC2(c3ccccc3)CCCO2)cc(=O)n1C (stereo unspecified) | 166 µM | 383 µM | 130 µM |
| CCCOc1nc(CC2(C)CCCO2)cc(OC)n1 (stereo unspecified) | 267 µM | > 305 µM | 375 µM |
| COc1nc(CC2(c3ccccc3)CO2)cc(=O)n1C (stereo unspecified) | 0.37 µM | 735 µM | > 360 µM |
| COc1nc(CC2(C)CCCO2)cc(=O)n1C (stereo unspecified) | 893 µM | 893 µM | 1620 µM |
| Cn1c(C2OC2(C)c2ccccc2)cc(=O)n(C)c1=O (stereo unspecified) | – | > 0.81 µM | 7.3 µM |
| CCCOc1nc(CC2(c3ccccc3)CO2)cc(=O)n1C (stereo unspecified) | – | 330 µM | > 330 µM |
| Cn1c(OC2CCCCC2)nc(CC2(c3ccccc3)CO2)cc1=O (stereo unspecified) | – | 294 µM | > 294 µM |
| CC1O[C@]1(C)Cc1cc(=O)n(C)c(OC2CCCCC2)n1 (mixture of isomers) | – | 342 µM | > 342 µM |
| Cn1c([C@H]2O[C@H]2c2ccccc2)cc(=O)n(C)c1=O (racemic) | 0.38 µM | > 0.8 µM | 7.7 µM |
